Broadly, the Tmax is the time at which the peak concentration occurs. Broadly, the MRT inf is a mean duration of stay, worked out from the concentration-time curve. For orientation: EC50 means the midpoint of the concentration-response curve.

Where only a bound is given, the exact number is not on record here.

Series [1] is described as follows: Apparent volume of distribution during terminal phase in Sprague-Dawley rat plasma at 16 mg/kg administered through oral gavage measured at 5 mins to 24 hrs post dosing by LC/MS analysis. Type of series: ADME, organism-based. To be noted: read-out: Vz/F. The essentials:
(§1)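 Male Sprague-Dawley rats, ten randomly split into two groups (n = 5), single gavage dose of 8 or 16 mg·kg−1 in PEG 400/normal saline (70/30, V/V). Jugular sinus blood into heparinized tubes at 5 min to 24 h; plasma separated at 2200g for 8 min, stored −20 °C. Methanol precipitation with internal standard, LC-MS quantitation against plasma standard curves. Parameters reported as mean ± SD.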

The nature of series [2]: Tmax in Sprague-Dawley rat plasma at 8 mg/kg administered through oral gavage measured at 5 mins to 24 hrs post dosing by LC/MS analysis. Type of series: ADME, organism-based. To be noted: in vivo. The essentials:
as §1

The subject of series [3] is Human immunodeficiency virus 1. Kind of series: Fold resistance, ratio of EC50 for HIV1 3B harboring reverse transcriptase Y181C mutant infected in human MT4 cells to EC50 for wild type HIV1 3B harboring reverse transcriptase infected in human MT4 cells. The format is functional. The gist of the method:
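Fold resistance is the EC50 against the mutant HIV-1 strain divided by the EC50 against WT IIIB. Both EC50s come from the MT-4 MTT cytoprotection assay (5-day read, 100−300 CCID50 inoculum).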

Series [4] in a line: MRT (0 to infinity) in Sprague-Dawley rat plasma at 16 mg/kg administered through oral gavage measured at 5 mins to 24 hrs post dosing by LC/MS analysis. Type of series: ADME, organism-based. The essentials: as §1
Series [5] can be described thus: AUMC (0 to t) in Sprague-Dawley rat plasma at 8 mg/kg administered through oral gavage measured at 5 mins to 24 hrs post dosing by LC/MS analysis. The format is ADME, organism-based. To be noted: in vivo. The essentials:
as §1

Series [6] in a line: Selectivity index, ratio of CC50 for human mock-infected MT4 cells to EC50 for HIV1 3B harboring reverse transcriptase Y188L mutant infected in human MT4 cells. Type of series: toxicity, cell-based. The following applies: MT4 cells (mock-infected for CC50, HIV-1 infected for EC50). The essentials: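 Selectivity index is CC50/EC50. CC50 is the concentration that reduces OD540 of mock-infected MT-4 cells by 50% in the 5-day MTT assay. EC50 is the 50% protection from virus-induced cytopathicity, measured in parallel on infected wells.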

The subject of series [7] is Human immunodeficiency virus 1. Nature of the series: Antiviral activity against HIV1 3B harboring reverse transcriptase Y181C mutant infected in human MT4 cells assessed as protection against virus induced cytotoxicity after 5 days by MTT assay. The format is functional, cell-based. The following applies: Human immunodeficiency virus 1, 3B, MT4, 120 h. The gist of the method:
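MTT cytopathicity assay in MT-4 cells (6 × 10^5 cells/mL). Compounds serially diluted 5-fold in triplicate wells, run in parallel on infected and mock-infected cells. Virus added at 100−300 CCID50 per well. Viability read spectrophotometrically at 540 and 690 nm after 5 days, using the median OD of three wells.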

Series [8] can be described thus: Apparent clearance during terminal phase in Sprague-Dawley rat plasma at 8 mg/kg administered through oral gavage measured at 5 mins to 24 hrs post dosing by LC/MS analysis. Type of series: ADME, organism-based. The following applies: in vivo. The essentials: as §1
The nature of series [9]: VRT (0 to infinity) in Sprague-Dawley rat plasma at 16 mg/kg administered through oral gavage measured at 5 mins to 24 hrs post dosing by LC/MS analysis. The following applies: in vivo. The format is ADME, organism-based. The gist of the method: as §1

`Cc1cc(C#N)cc(C)c1Oc1nc(NC2CCN(Cc3ccc(S(N)(=O)=O)cc3)CC2)nc2ccsc12`: the Vd/F in series [1] came to 50.1 L/kg. Further, the Tmax in series [2] was 1 h. In addition, in series [3], the “Ratio EC50” value is given as under 3. In series [4], the mean residence time (MRT inf) stood at 4.16 h. The same molecule came in with an AUMCt in [5] of 5690.8 ug/L.hr. Moreover, the selectivity ratio in series [6] was over 70000. Also, the EC50 in series [7] was 3.2 nM. Also, the CLz/F in series [8] worked out at 10.3 L/h/kg. The molecule further showed a VRT in series [9] of 25.29 hr2.
